From PubChem BioAssay
The sample as a whole holds a higher share of hits than the screen did.
HEK293 NFkB inh: lowers PMA/ionomycin-induced NF-kB signal in HEK293 cells | inhibition, % at 3 µM | HEK-293 NF-kB luciferase reporter, luminescence | 0.21% of 62,000 active;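 active = inhibition above the mean of all tested compounds plus 3 SD, cut at about 40% in these data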;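 note: 0% = stimulated DMSO wells and 100% = 10 µM reference inhibitor 5653914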
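System: NF-kB luciferase reporter HEK-293 cells | Replication: Single test | Control set: DMSO vs reference inhibitor | Evaluation: % inhibition | Schedule: 1 h pretreatment, 16 h stimulation, 37 °C | Probe or stimulus: PMA with ionomycin | Compound dosing: One dose, 3 µM | Detection: Luciferase luminescence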
DAT uptake mod: modulates human dopamine transporter uptake under cocaine; Q01959; LLC-PK1 hDAT cells, [14C]-dopamine uptake with cocaine IC80; actives deviate in either direction; B-score at 10 µM; 1.3% of 110,000 active; AID 449768;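 active = Z score or B-score, a plate-position-corrected score, falls beyond the plate's 99.7% confidence bounds, in either direction; inactive = both scores lie inside the 99.7% bounds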;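 note: scored against the spread of the other compound wells on the same plate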
Ec RNAP inh: inhibitors of Escherichia coli RNA polymerase; E. coli RNA polymerase, fluorescence transcription assay; inhibition, %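 (tested at 10 µM)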; 0.2% of 62,000 active; AID 559; in the data active = inhibition above about 20%;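 note: 0% = enzyme without compound and 100% = no enzyme blank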
D1 mod: allosterically modulates the human D1 dopamine receptor. P21728. B-score at 10 µM. 5.9% of 58,000 active. HEK293 D1, CRE-luciferase, dopamine EC30 potentiation; actives deviate in either direction;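 active = luminescence count or its row- and column-corrected plate score outside the 99.7% band of the plate's sample wells, on either side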
Target sequence (P21728 whole entry, looked up): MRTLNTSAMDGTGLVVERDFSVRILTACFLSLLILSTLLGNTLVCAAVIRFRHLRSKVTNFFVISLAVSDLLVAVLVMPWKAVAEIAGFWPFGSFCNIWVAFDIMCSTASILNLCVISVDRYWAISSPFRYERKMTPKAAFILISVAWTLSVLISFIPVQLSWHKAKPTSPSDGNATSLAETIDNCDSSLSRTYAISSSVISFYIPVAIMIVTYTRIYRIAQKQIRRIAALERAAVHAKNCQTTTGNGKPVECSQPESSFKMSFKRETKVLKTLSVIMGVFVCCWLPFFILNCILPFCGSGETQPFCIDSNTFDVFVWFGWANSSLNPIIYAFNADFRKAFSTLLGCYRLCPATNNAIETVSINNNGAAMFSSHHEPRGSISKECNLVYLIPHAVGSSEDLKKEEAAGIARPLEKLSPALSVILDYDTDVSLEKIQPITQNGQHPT
AP complement: orthogonal test for alternative complement pathway inhibitors. 0.08% of 62,000 active. inhibition, % at 5 µM. AID 1235. Human serum alternative complement pathway, LPS-coated ELISA, C3 deposition; tested in compound mixtures;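 active = inhibition above 30% in each of the two pooled mixtures holding the compound, so the lower value exceeds 30%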;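 note: 0% = serum in Mg-EGTA without compound and 100% = EDTA serum blank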
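Test system: human serum complement alternative pathway, C3 deposition onto LPS / Medium: Mg2+-EGTA GVB++ buffer containing human serum at 1:15 dilution / Probe or stimulus: Plate-bound LPS / Times: 1 h at 37 °C / Signal: ELISA with HRP anti-human C3 antibody, TMB substrate, absorbance 450 nm / Measure: percent inhibition / Repeats: two pool placements per compound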
Active calls of the source: *.

For O=C1N2c3ccccc3CCc3cccc(c32)C1(O)C(F)(F)F (stereo unspecified) the results were HEK293 NFkB inh 12, DAT uptake mod -2.2, Ec RNAP inh -1, D1 mod -2.7* and AP complement 6.
Cc1ccnc(NC(=O)c2cccc(NS(=O)(=O)c3ccccc3C)c2)c1 was read as DAT uptake mod 0.47*.
O=C(Cn1cc2c(n1)CCCC2)NCCCN1CCN(c2ccccc2F)CC1 was read as HEK293 NFkB inh 12, DAT uptake mod -1.2, Ec RNAP inh 6, D1 mod -3.1* and AP complement 17.
Screening CC1(C)CC(=O)C2=C(C1)N(c1cccc(O)c1)C1=C(C2)C(=O)CC(C)(C)C1 returned HEK293 NFkB inh 21, DAT uptake mod -0.63, Ec RNAP inh -16, D1 mod 5.6* and AP complement 16.
N#CC1=C(N)C(C#N)(C#N)C(c2cccnc2)C2CN(C(=O)OCc3ccccc3)CC=C12 (stereo unspecified) was read as DAT uptake mod 3.9*.
Screening O=c1oc(-c2cccs2)nc2c1cnn2-c1ccccc1 returned HEK293 NFkB inh 21, DAT uptake mod -0.52, Ec RNAP inh 11 and AP complement -1.
Screening COC(C/C=C\[C@H](O)COCc1ccccc1)OC returned DAT uptake mod -0.43.
Screening C=CCn1c(SCC(=O)c2ccc(NS(=O)(=O)c3ccccc3)cc2)nnc1-c1cccs1 returned DAT uptake mod 1.7 and Ec RNAP inh 26*.
Screening O=C(Cc1ccccc1)Nc1ccc(C(=O)O)cc1 returned HEK293 NFkB inh 14, DAT uptake mod 0.0089, Ec RNAP inh 6, D1 mod 1.3 and AP complement 5.
Screening COc1ccc(-c2cc(C(F)(F)F)nc(SCCC(=O)Nc3cc(C)on3)n2)cc1 returned HEK293 NFkB inh 0, DAT uptake mod 1.2 and D1 mod -0.8.
Screening COc1cc(C(CCN2CCCC2)c2c(OC)cc(OC)c3c(C)cc(=O)oc23)cc(OC)c1OC (stereo unspecified) returned DAT uptake mod 0.61.
CCCCNc1ncnc2c1cnn2-c1ccccc1 was read as HEK293 NFkB inh -27, DAT uptake mod 1.5, Ec RNAP inh 1, D1 mod -3.6* and AP complement 6.
CCOC(=O)N1CCC(N2CCN(S(=O)(=O)c3ccc4ccccc4c3)CC2)CC1 was read as DAT uptake mod -0.35.
Screening O=C(CSc1nnnn1C1CC2CCC1C2)Nc1ccnc2ccccc12 (stereo unspecified) returned HEK293 NFkB inh 58*, DAT uptake mod -1.2, Ec RNAP inh -1, D1 mod -2.3 and AP complement 11.
COc1ccc(Cc2nnc3c4cnn(C)c4ncn23)cc1 was read as HEK293 NFkB inh -5, DAT uptake mod -7.4*, Ec RNAP inh 5, D1 mod 0.54 and AP complement 16.
CCOC(=O)C(=CNc1cc(C)nn1-c1ccccc1)C(=O)OCC was read as DAT uptake mod 2.2*.
`COc1cc(C2C3C(=O)N(c4ccc(F)cc4)C(=O)C3ON2c2ccccc2)ccc1O` (stereo unspecified) gave DAT uptake mod -6.9*, Ec RNAP inh -9 and D1 mod -0.58.
O=C(NCC1CCCO1)c1ccc2nc(N3CCCCC3)sc2c1 (stereo unspecified) was read as HEK293 NFkB inh -58, DAT uptake mod 0.96, Ec RNAP inh -2, D1 mod 0.28 and AP complement 10.
For O=C(NCc1ccco1)c1cc(C(=O)C2CC2)c[nH]1 the results were DAT uptake mod -0.45.
`O=S(=O)(NC1CCc2ccccc21)c1ccc(S(=O)(=O)N2CCCC2)cc1` (stereo unspecified) gave HEK293 NFkB inh 19, DAT uptake mod -0.49, Ec RNAP inh 4, D1 mod -0.043 and AP complement -3.
For CN(C)CCNC(=O)c1c(CSc2ccccc2)noc1C(=O)NCc1ccccc1 the results were DAT uptake mod 0.68.
CSc1n[nH]c(NCc2cccs2)n1 was read as HEK293 NFkB inh -1, DAT uptake mod -0.98, Ec RNAP inh 4, D1 mod -0.68 and AP complement -2.
For Cc1cccc(OCc2nnc(SCC(=O)N3c4ccccc4CC3C)n2C)c1C (stereo unspecified) the results were DAT uptake mod 2.2.
`Cc1nn(C(=O)c2cc3sccc3[nH]2)c(C)c1C` gave HEK293 NFkB inh 2, DAT uptake mod 0.063, Ec RNAP inh 7, D1 mod -0.47 and AP complement -3.
